Source: PubChem
MEKK2mut PB1 HTS: signal of MEK5 binding to mutant human MEKK2 PB1 domain; percent response, % at 10 µM; 290,000 tested, 0.35% active; bead flow cytometry, Alexa488-MEK5 binding to MEKK2 mutant; in the data active = percent response above about 24%, passing the limit was not always enough
Arrestin-AP2 inh: human beta-arrestin and AP2 interaction inhibition | FITC-arrestin peptide / GST-AP2 beads, flow cytometry; AP2 beta2 appendage carries R879A mutation | inhibition, % at 10 µM | 340,000 tested, 0.31% active;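 active = inhibition above a set limit, near 3 SD of compounds lacking own fluorescence, cut at about 54% in these data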;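 note: plate controls were DMSO wells for no effect and 5 µM unlabelled arrestin peptide for full effect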
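System: GST-AP2 R879A glutathione beads. Medium: PBS with 0.05% Tween 20 and 0.1% BSA. Also added: FITC-arrestin peptide, 50 nM. Incubation: 12 min plus 1 h, RT. Measured by: high-throughput flow cytometry of beads, ex 488, em 535 nm. Evaluation: percent drop in bead-associated FITC signal.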
MEKK2wt PB1 HTS: raises or lowers MEK5 binding to wildtype human MEKK2 PB1 domain; Q9Y2U5; bead flow cytometry, Alexa488-MEK5 binding to MEKK2 WT; actives lie on both sides; binding response (% of control), % at 10 µM; 290,000 tested, 1.1% active; AID 1531; in the data active = binding response below about 67% or above about 130%
MEKK3 PB1 HTS: MEKK3-MEK5 PB1 interaction, increase or decrease; Q99759; bead-based flow cytometry, Alexa488-MEK5 binding to MEKK3; actives lie on both sides; 0 = blocked by unlabeled MEK5, 100 = vehicle; binding response (% of control), % at 10 µM; 290,000 tested, 1.4% active;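 active = binding response more than 3 SD above or below the average of its plate-row segment, actives on both sides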;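 note: Alexa488 bead fluorescence after subtracting the streptavidin-only scavenger bead signal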
Target sequence (Q99759 whole entry, looked up): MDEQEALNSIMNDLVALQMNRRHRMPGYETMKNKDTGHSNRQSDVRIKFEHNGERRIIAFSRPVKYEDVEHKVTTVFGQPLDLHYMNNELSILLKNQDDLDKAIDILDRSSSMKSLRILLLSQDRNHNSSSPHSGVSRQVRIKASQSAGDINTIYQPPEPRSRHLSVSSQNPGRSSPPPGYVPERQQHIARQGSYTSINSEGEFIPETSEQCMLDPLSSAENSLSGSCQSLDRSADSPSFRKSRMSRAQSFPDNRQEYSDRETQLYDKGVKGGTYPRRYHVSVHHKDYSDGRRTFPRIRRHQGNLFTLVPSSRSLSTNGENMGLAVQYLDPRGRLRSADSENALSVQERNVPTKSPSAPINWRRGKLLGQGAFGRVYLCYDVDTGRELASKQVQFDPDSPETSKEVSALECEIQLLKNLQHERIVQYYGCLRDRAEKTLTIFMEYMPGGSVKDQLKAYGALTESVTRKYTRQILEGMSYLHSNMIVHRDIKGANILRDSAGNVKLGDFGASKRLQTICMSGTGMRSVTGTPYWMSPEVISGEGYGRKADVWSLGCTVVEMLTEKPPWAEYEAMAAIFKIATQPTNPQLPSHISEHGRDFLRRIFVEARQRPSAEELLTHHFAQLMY
Arr-AP2 CP1: inhibitors of human beta-arrestin and AP2 interaction; GST-AP2 beads, FITC arrestin peptide binding, flow cytometry; GST-fused beta2-adaptin appendage, R879A mutant; 1,300 tested, 2% active; AID 504908; inhibition, % at 10 µM; shares compounds with Arrestin-AP2 inh;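 active = inhibition above a set limit, roughly 3 SD of non-fluorescent compound noise, cut at about 38% in these data; inactive = inhibition at or below that limit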;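 note: loss of bead fluorescence from 50 nM FITC arrestin peptide bound to appendage; 0% = negative control wells and 100% = excess unlabelled arrestin peptide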
GST-FITC bead: GST-GSH bead binding interference, counter-screen; GST-fluorescein binding to GSH beads, fluorescence; inhibition, % at 10 µM; AID 588338; shares compounds with Arrestin-AP2 inh; 1,300 tested, 2% active;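 active = inhibition above 50%, about 3 SD of the inhibition seen with non-fluorescent compounds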;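 note: fluorescein maleimide labelled GST captured on 4 micron glutathione beads; higher means more loss of bead fluorescence from quenching or blocked binding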
The depositor's hits bear a star; . = no result given. A selection: hits, their analogues and other compounds. The true share with any hit is near 2.3%.

SMILES	MEKK2mut PB1 HTS	Arrestin-AP2 inh	MEKK2wt PB1 HTS	MEKK3 PB1 HTS	Arr-AP2 CP1	GST-FITC bead
CCN(CC)S(=O)(=O)c1cccc(C(=O)N/N=C/c2cc(OC)c(O)c(OC)c2)c1	9	60*	107	97	-3	1
CC(=O)/C(=N\Nc1cccc(Cl)c1)Sc1nnc(-c2ccccc2)n1-c1ccccc1	-1	105*	95	101	-1	-5
O=C(NCC(F)(F)F)N1CCOCC1	12	68*	102	104	5	-6
CSC(=NC#N)N1CCN(C(c2ccccc2)c2ccccc2)CC1	-1	-3	99	102	.	.
COc1ccc(C2Nc3ccccc3C(=O)N2NS(C)(=O)=O)cc1OC (configuration not stated)	.	71*	.	.	-2	1
Cn1c(Sc2nc3ccccc3n2C)nc2ccccc21	-1	23	104	102	.	.
O=C(Nc1ccccc1)Nc1cnccn1	6	40	101	98	-5	-7
Cc1cccc2cc(CN(Cc3ccco3)C(=O)NC3CCCCC3)c(=O)[nH]c12	-4	27	93	97	6	-2
Cc1cccc(C(=O)N/C(=C/c2ccco2)C(=O)N2CCCCCC2)c1	3	66*	105	101	-2	11
CCC1CCCCN1S(=O)(=O)c1ccc(-n2cnnn2)c(C)c1 (configuration not stated)	-3	28	100	104	.	.
CN(C)c1ccc(/C=N/NC(=O)C(O)(c2ccccc2)c2ccccc2)o1	1	61*	100	104	-9	-2
Cc1nn(CC(=O)Nc2cccnc2)c(C)c1[N+](=O)[O-]	-5	30	91	88	.	.
CC(C)(C)NC(=O)NC(=O)CN1CCCCCCC1	-6	62*	95	104	-12	-4
O=C(CCNC(=O)c1ccc(Br)cc1)NCc1ccccc1F	.	55*	.	.	-6	-1
Cc1occc1C(=O)NCc1cccs1	10	78*	106	99	9	0
NC(=O)C[n+]1cccc(C(=O)Nc2ccccc2)c1	9	66*	110	95	-19	-6
CC[C@]12c3[nH]c4cc(-c5ccco5)ccc4c3CCN1C(=O)[C@@H](CC(=O)NCc1cccc(C(F)(F)F)c1)C[C@@H]2C(=O)N1CCN(C(=O)c2ccco2)CC1	.	6	.	.	.	.
CCN1/C(=C/C=C/c2sc3ccccc3[n+]2CC)Sc2ccccc21	.	75*	.	.	33	32
Cc1cc(C(=O)Nc2ccc(Br)cc2)c2ccccc2n1	-1	-8	99	100	.	.
Cc1ccc(OCCSc2nc3ccccc3n2CC(=O)O)cc1C	3	54*	106	104	-1	-3
Cn1c(C(=O)NC2CCCCC2)cc2c(=O)n3ccccc3nc21	-3	60*	92	97	-2	-5
Cc1ccc(-c2nc3ncccc3o2)cc1NC(=O)c1ccc2c(c1)OCO2	.	1	.	.	.	.
O=C(NCC1(N2CCCCC2)CCCCC1)c1cccc(NS(=O)(=O)c2ccccc2)c1	.	-7	.	.	.	.
COc1ccc(Cl)cc1NC(=O)CC(C)=O	13	5	103	103	3	-8
COc1ccc(C(=O)Nc2cc3c(cc2N2CCCCC2)n(C)c(=O)n3C)cc1OC	0	.	102	102	-5	.
SMILES	MEKK2mut PB1 HTS	Arrestin-AP2 inh	MEKK2wt PB1 HTS	MEKK3 PB1 HTS	Arr-AP2 CP1	GST-FITC bead
O=C(c1ccccc1)C(Nc1cccc([N+](=O)[O-])c1)c1ccccc1 (configuration not stated)	.	3	.	.	.	.
COc1cc(C#N)c(N=C(SCC#N)N2CCOCC2)cc1OC	0	59*	100	100	15	1
O=C1C=CC(=O)c2c(O)c(N3CCN(CCOCCO)CC3)c(Br)c(O)c21	.	69*	.	.	52*	20
CCCc1ccccc1OCCNC(=O)c1cc(=O)n(C)c(=O)n1C	3	60*	98	102	-2	6
O=[N+]([O-])c1ccccc1CN1CCN(c2ncccn2)CC1	4	13	105	106	.	.
COc1ccc(N2CCN(C(=O)c3ccc(S(=O)(=O)NCc4ccco4)cc3)CC2)cc1	.	0	.	.	-5	-8
Cc1[nH]n(-c2ccc([N+](=O)[O-])cc2)c(=O)c1C=NCCN1CCN(C(=O)c2ccc(F)cc2)CC1	.	3	.	.	.	.
CCc1ccccc1NC(=O)CNC(=O)c1cn(Cc2ccccc2)nc1-c1cccnc1	.	64*	.	.	-4	3
Cc1nn(-c2ccc(F)cc2)c(Cl)c1/C=C/C(=O)OCC(=O)Nc1c(F)c(F)c(F)c(F)c1F	-3	104*	94	94	-4	-2
COc1ccc(CCC(=O)Nc2cc(S(C)(=O)=O)ccc2Cl)cc1	-4	-13	100	100	.	.
CCOC(=O)C1(CCOC)CCN(C(=O)c2ccc(CSC)o2)CC1	6	0	104	101	.	.
CC(=O)Nc1ccc(NC(=O)C(C)OC(=O)c2ccc3[nH]c(C)c(C)c3c2)cc1 (configuration not stated)	.	57*	.	.	-7	-6
Cc1cc(NC(=O)COC(=O)CCS(=O)(=O)c2cc(Cl)ccc2Cl)no1	5	57*	102	101	-11	11
COc1cc(NC(=O)CN2C(=O)CSc3ccc(S(=O)(=O)N4CCCC4)cc32)cc(OC)c1	8	-8	101	104	.	.
COc1ccc(-c2csc(NC(=S)NC(=O)/C=C/c3ccco3)n2)cc1Br	-2	88*	95	99	-2	-9
CCN(Cc1ccccc1)C(=O)c1cc(S(=O)(=O)N2CCOCC2)ccc1N1CCCC1	.	57*	.	.	-11	-2
O=C(NCC(NS(=O)(=O)OCC(Cl)(Cl)Cl)c1ccccc1)C(F)(F)F (configuration not stated)	-7	22	97	99	.	.
COc1ccc(OC)c(NC(=O)c2ccc(CN(c3cc(Cl)ccc3C)S(=O)(=O)c3ccccc3)cc2)c1	4	82*	97	102	9	-3
CCCCN(C(=O)NC(=O)C1=C(N2CCOCC2)/C(=C/c2ccccc2)CC1)S(C)(=O)=O	.	9	.	.	.	.
CCOC(=O)c1c(NC(=O)COc2ccccc2)sc2c1CC(C)(C)NC2(C)C	-1	8	99	92	.	.
Cc1cc(C)nc(NC(=NCCc2c[nH]c3ccccc23)NC(=O)c2ccco2)n1	6	83*	98	110	-17	1
COc1ccc(CC(=O)NNC(=O)c2cc(C)oc2C)cc1OC	.	65*	.	.	7	-5
O=C(c1ccco1)N(Cc1cc2ccccc2[nH]c1=O)C1CCCCC1	3	79*	103	101	17	-9
